Data: ChEMBL document CHEMBL5230149, “Discovery of novel ketoxime ether derivatives with potent FXR agonistic activity, oral effectiveness and high liver/blood ratio” (Bioorg Med Chem, 2021)
pEC50: −log10 of the molar value. Active and inactive are the calls of the source. The rule behind the calls is not given here.

Assays:
[1] = molecular target: T1, Bile acid receptor (Homo sapiens, UniProt Q96RI1); assay: Agonist activity at human FXR expressed in human Huh-7 cells co-transfected with FXRE-Luc reporter plasmid assessed as receptor transactivation incubated for 16 hrs by luciferase reporter gene assay; format: cell-based
T1 sequence (Q96RI1 whole entry): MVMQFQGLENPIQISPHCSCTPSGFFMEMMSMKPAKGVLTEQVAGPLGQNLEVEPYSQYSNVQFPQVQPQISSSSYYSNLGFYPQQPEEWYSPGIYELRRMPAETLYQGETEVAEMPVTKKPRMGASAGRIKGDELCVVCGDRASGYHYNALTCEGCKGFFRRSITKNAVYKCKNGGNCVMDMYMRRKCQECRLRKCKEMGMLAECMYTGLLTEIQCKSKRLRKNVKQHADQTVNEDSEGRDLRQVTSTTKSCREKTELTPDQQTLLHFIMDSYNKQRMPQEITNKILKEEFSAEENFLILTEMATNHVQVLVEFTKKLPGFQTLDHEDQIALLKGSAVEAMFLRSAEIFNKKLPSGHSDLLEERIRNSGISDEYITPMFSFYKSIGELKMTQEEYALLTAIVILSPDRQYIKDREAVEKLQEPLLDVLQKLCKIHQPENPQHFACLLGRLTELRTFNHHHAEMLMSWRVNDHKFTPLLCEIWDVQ

[2] = molecular target: T2, Bile acid receptor (Mus musculus) (UniProt Q60641); assay: Agonist activity at FXR in C57BL/6J mouse hepatocytes assessed as upregulation of BSEP mRNA expression at 0.4 to 10 uM incubated for 24 hrs by qRT-PCR analysis; format: cell-based; details: Hepatocyte, filed as agonist, dose 0.4-10 µM
T2 sequence (whole entry): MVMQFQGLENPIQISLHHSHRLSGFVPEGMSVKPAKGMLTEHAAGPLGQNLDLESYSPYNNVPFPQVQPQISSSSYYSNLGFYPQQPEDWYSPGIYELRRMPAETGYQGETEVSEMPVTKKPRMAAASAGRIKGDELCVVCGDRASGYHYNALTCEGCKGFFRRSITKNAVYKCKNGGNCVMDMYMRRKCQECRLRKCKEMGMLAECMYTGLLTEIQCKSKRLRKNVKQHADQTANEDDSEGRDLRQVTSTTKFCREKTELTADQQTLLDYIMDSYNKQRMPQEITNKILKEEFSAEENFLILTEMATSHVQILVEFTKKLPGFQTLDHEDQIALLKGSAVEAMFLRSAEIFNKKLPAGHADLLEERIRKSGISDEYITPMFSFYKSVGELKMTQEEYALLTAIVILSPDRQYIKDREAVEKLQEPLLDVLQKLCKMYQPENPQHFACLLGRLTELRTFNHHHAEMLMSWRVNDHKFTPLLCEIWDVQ
In short: (§1)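 Hepatocytes isolated from overnight-fasted male C57BL/6J mice (8–12 weeks), allowed 4 h to adhere, then given vehicle (0.5% DMSO) or compound at 0.4, 2 and 10 μM for 24 h. TRIzol RNA extraction, then qRT-PCR with GAPDH normalization by ΔΔCt. Values are expressed as fold over vehicle (mean ± S.E.M, n = 3).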

[3] = molecular target: T2, Bile acid receptor (Mus musculus); assay: In vivo agonist activity at FXR in C57BL/6J mouse assessed as downregulation of CYP8B1 mRNA expression in liver at 30 mg/kg, po measured after 6 hrs by qRT-PCR analysis; format: functional, organism-based
In short: (§2)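 Male C57BL/6J mice (7–8 weeks) fasted 3 h, then given a single oral dose; vehicle 0.25% CMC-Na (wt/vol). Killed 6 h post-dose; liver snap-frozen, stored at -80 °C. TRIzol RNA extraction, qRT-PCR, normalised to GAPDH by ΔΔCt. Values given as fold of vehicle group, mean ± SEM, n = 6.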

[4] = molecular target: T2, Bile acid receptor (Mus musculus); assay: Agonist activity at FXR in C57BL/6J mouse hepatocytes assessed as upregulation of SHP mRNA expression incubated for 24 hrs by qRT-PCR analysis; format: cell-based; details: Hepatocyte, filed as agonist, dose 0.4-10 µM; in short: as §1
[5] = molecular target: T2, Bile acid receptor (Mus musculus); assay: In vivo agonist activity at FXR in C57BL/6J mouse assessed as downregulation of CYP7A1 mRNA expression in liver at 30 mg/kg, po measured after 6 hrs by qRT-PCR analysis; format: functional, organism-based; in short: as §2
[6] = molecular target: T2, Bile acid receptor (Mus musculus); assay: In vivo agonist activity at FXR in C57BL/6J mouse assessed as downregulation of CYP8B1 mRNA expression in liver at 10 mg/kg, po measured after 6 hrs by qRT-PCR analysis; format: functional, organism-based
In short: (§3)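 Male C57BL/6J mice (7–8 weeks) were fasted 3 h, then dosed orally once in 0.25% CMC-Na (wt/vol) vehicle. Sacrificed 6 h post-dose; liver snap-frozen at -80 °C. TRIzol RNA extraction and qRT-PCR with GAPDH normalization (ΔΔCt). Results are fold over vehicle group (mean ± S.E.M, n = 6).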

[7] = molecular target: T2, Bile acid receptor (Mus musculus); assay: Agonist activity at FXR in C57BL/6J mouse hepatocytes assessed as fold upregulation of SHP mRNA expression at 10 uM incubated for 24 hrs by qRT-PCR analysis relative to control; format: cell-based; details: Hepatocyte; in short: as §1
[8] = Plasma concentration in ICR mouse at 15 mg/kg, po measured after 1.5 hrs by LC-MS/MS analysis; format: ADME, organism-based
In short: (§4)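 Overnight-fasted male ICR mice (n = 3 per time point) received single oral 15 mg/kg and were refed 2 h later. Blood and liver were taken at 1.5, 4 and 8 h. Serum (10 µL) was precipitated with 100 µL methanol/acetonitrile (1:1). Liver was homogenized in ten times its weight of the same solvent. Supernatants were diluted 1:1 in ACN/H₂O and analyzed by LC-MS/MS. The ratio is liver conc (ng/g) over plasma conc (ng/mL).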

[9] = molecular target: T2, Bile acid receptor (Mus musculus); assay: In vivo agonist activity at FXR in C57BL/6J mouse assessed as fold upregulation of FGF15 mRNA expression in ileum at 10 mg/kg, po measured after 6 hrs by qRT-PCR analysis relative to control; format: functional, organism-based
In short: (§5)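 Fasting of male C57BL/6J mice (7–8 weeks) for 3 h preceded a single oral dose in 0.25% CMC-Na (wt/vol). Ileum was collected 6 h after dosing and snap-frozen. RNA was extracted with TRIzol for qRT-PCR, normalized to GAPDH (ΔΔCt). Reported as fold of vehicle group (mean ± SEM, n = 6).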

[10] = Drug uptake in ICR mouse liver at 15 mg/kg, po measured after 4 hrs by LC-MS/MS analysis; format: ADME, organism-based; details: read-out: Drug uptake; in short: as §4
[11] = Plasma concentration in ICR mouse at 15 mg/kg, po measured after 8 hrs by LC-MS/MS analysis; format: ADME, organism-based; in short: as §4
[12] = molecular target: T2, Bile acid receptor (Mus musculus); assay: In vivo agonist activity at FXR in C57BL/6J mouse assessed as downregulation of CYP7A1 mRNA expression in liver at 10 mg/kg, po measured after 6 hrs by qRT-PCR analysis; format: functional, organism-based; in short: as §3
[13] = molecular target: T2, Bile acid receptor (Mus musculus); assay: In vivo agonist activity at FXR in C57BL/6J mouse assessed as fold upregulation of SHP mRNA expression in liver at 10 mg/kg, po measured after 6 hrs by qRT-PCR analysis relative to control; format: functional, organism-based; in short: as §3
[14] = Drug uptake in ICR mouse liver at 15 mg/kg, po measured after 1.5 hrs by LC-MS/MS analysis; format: ADME, organism-based; details: read-out: Drug uptake; in short: as §4
[15] = Ratio of drug uptake in ICR mouse liver to plasma at 15 mg/kg, po measured after 1.5 hrs by LC-MS/MS analysis; format: ADME, organism-based; in short: as §4
[16] = Plasma concentration in ICR mouse at 15 mg/kg, po measured after 4 hrs by LC-MS/MS analysis; format: ADME, organism-based; in short: as §4
[17] = molecular target: T3, TGR5 (G-protein coupled bile acid receptor 1) (Homo sapiens, UniProt Q8TDU6); assay: Agonist activity at human TGR5 expressed in HEK293 cells co-transfected with CRE-Luc reporter plasmid assessed as receptor transactivation incubated for 5.5 hrs by luciferase reporter gene assay relative to OCA; format: cell-based; details: read-out: Efficacy
T3 sequence (Q8TDU6 whole entry): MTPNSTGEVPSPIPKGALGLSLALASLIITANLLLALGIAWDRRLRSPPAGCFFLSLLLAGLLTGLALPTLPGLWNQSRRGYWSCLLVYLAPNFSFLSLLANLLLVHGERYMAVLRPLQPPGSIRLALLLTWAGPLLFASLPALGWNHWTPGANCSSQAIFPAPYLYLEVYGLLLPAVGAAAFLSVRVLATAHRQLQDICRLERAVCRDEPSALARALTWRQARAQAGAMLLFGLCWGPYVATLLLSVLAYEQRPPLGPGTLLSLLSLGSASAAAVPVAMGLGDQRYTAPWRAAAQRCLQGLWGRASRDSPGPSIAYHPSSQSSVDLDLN

[18] = Drug uptake in ICR mouse liver at 15 mg/kg, po measured after 8 hrs by LC-MS/MS analysis; format: ADME, organism-based; details: read-out: Drug uptake; in short: as §4
[19] = Ratio of drug uptake in ICR mouse liver to plasma at 15 mg/kg, po measured after 8 hrs by LC-MS/MS analysis; format: ADME, organism-based; in short: as §4
[20] = molecular target: T2, Bile acid receptor (Mus musculus); assay: In vivo agonist activity at FXR in C57BL/6J mouse assessed as fold upregulation of SHP mRNA expression in ileum at 10 mg/kg, po measured after 6 hrs by qRT-PCR analysis relative to control; format: functional, organism-based; in short: as §5
[21] = Ratio of drug uptake in ICR mouse liver to plasma at 15 mg/kg, po measured after 4 hrs by LC-MS/MS analysis; format: ADME, organism-based; in short: as §4
[22] = molecular target: T4, G-protein coupled bile acid receptor 1 (Homo sapiens, UniProt Q8TDU6); assay: Agonist activity at human TGR5 expressed in HEK293 cells co-transfected with CRE-Luc reporter plasmid assessed as receptor transactivation incubated for 5.5 hrs by luciferase reporter gene assay; format: cell-based
T4 sequence (Q8TDU6 whole entry): T3 sequence (Q8TDU6 whole entry)

With `C/C(=N\OCc1ccc(C(=O)O)o1)c1ccc(OCc2c(-c3c(Cl)cccc3Cl)noc2C2CC2)cc1Cl` as the molecule, how does the pEC50 [1] read?
Its pEC50 is 7.30.

Which Activity [2] does the source give for `CC[C@H]1[C@@H](O)[C@@H]2[C@H](CC[C@]3(C)[C@@H]([C@H](C)CCC(=O)O)CC[C@@H]23)[C@@]2(C)CC[C@@H](O)C[C@@H]12` here?
Its Activity is “Active”.

What about the Activity [3] of the same molecule?
The Activity was “Active”.

What about the Activity [4] of the same molecule?
The Activity was “Dose-Dependent Effect”.

And the Activity [5]?
Its Activity is “Active”.

With `C/C(=N\OCc1ccc(C(=O)O)cc1)c1ccc(OCc2c(-c3c(Cl)cccc3Cl)noc2C2CC2)cc1Cl` as the molecule, how does the pEC50 [1] read?
Its pEC50 is 6.87.

With `C/C(=N\OCc1cc(C)cc(C(=O)O)c1)c1ccc(OCc2c(-c3ccccc3OC(F)(F)F)noc2C2CC2)cc1Cl` as the molecule, how does the pEC50 [1] read?
The pEC50 was 6.80.

With `C/C(=N\OCc1cccc(C(=O)O)c1)c1ccc(OCc2c(-c3c(Cl)cccc3Cl)noc2C2CC2)cn1` as the molecule, how does the pEC50 [1] read?
Its pEC50 is 6.63.

For `C/C(=N\OCc1cc(C(=O)O)ccc1C#N)c1ccc(OCc2c(-c3c(Cl)cccc3Cl)noc2C2CC2)cc1Cl`, which Activity [6] is on record?
Its Activity is “Active”.

What about the fold change (FC) [7] of the same molecule?
Its fold change (FC) is greater than 40.

What about the concentration at 1.5 h [8] of the same molecule?
Its concentration at 1.5 h is 124 ng/mL.

What about the fold change (FC) [9] of the same molecule?
The fold change (FC) was 5.

What about the concentration at 4 h [10] of the same molecule?
Its concentration at 4 h is 2610 ng/g.

And the concentration at 8 h [11]?
The concentration at 8 h was 7.8 ng/mL.

And the pEC50 [1]?
Its pEC50 is 7.34.

What about the Activity [2] of the same molecule?
Its Activity is “Active”.

And the Activity [12]?
Its Activity is “Active”.

What about the fold change (FC) [13] of the same molecule?
The fold change (FC) was 2.

And the concentration at 1.5 h [14]?
Its concentration at 1.5 h is 4530 ng/g.

And the Activity [4]?
The Activity was “Dose-Dependent Effect”.

What about the Kp at 1.5 h [15] of the same molecule?
Its Kp at 1.5 h is 37.

What about the concentration at 4 h [16] of the same molecule?
Its concentration at 4 h is 45.4 ng/mL.

And the Emax at 5.5 h [17]?
Its Emax at 5.5 h is 1.1%.

And the concentration at 8 h [18]?
The concentration at 8 h was 341 ng/g.

What about the Kp at 8 h [19] of the same molecule?
The Kp at 8 h was 43.

And the fold change (FC) [20]?
Its fold change (FC) is 20.

And the Kp at 4 h [21]?
Its Kp at 4 h is 57.

What about the pEC50 [22] of the same molecule?
Its pEC50 is less than 4.00.

With `C/C(=N\OCc1cc(C(=O)O)ccc1C#N)c1ccc(OCc2c(-c3ccccc3OC(F)(F)F)noc2C2CC2)c(C)c1` as the molecule, how does the pEC50 [1] read?
The pEC50 was 6.36.

With `C/C(=N\OCc1cncc(C(=O)O)c1)c1ccc(OCc2c(-c3ccccc3OC(F)(F)F)noc2C2CC2)cc1Cl` as the molecule, how does the pEC50 [1] read?
The pEC50 was 7.26.

With `C/C(=N\OCc1ccc(C(=O)O)o1)c1ccc(OCc2c(-c3c(Cl)cccc3Cl)noc2C2CC2)cn1` as the molecule, how does the pEC50 [1] read?
The pEC50 was 5.86.

With `C/C(=N\OCc1ccccc1C(=O)O)c1ccc(OCc2c(-c3c(Cl)cccc3Cl)noc2C2CC2)cc1Cl` as the molecule, how does the pEC50 [1] read?
Its pEC50 is 7.12.

With `C/C(=N\OCc1cncc(C(=O)O)c1)c1ccc(OCc2c(-c3c(Cl)cccc3Cl)noc2C2CC2)cc1Cl` as the molecule, how does the pEC50 [1] read?
Its pEC50 is 7.19.
